# Tests used:
# [1] = molecular target: T1, Amyloid-beta precursor protein (Homo sapiens, UniProt P05067); assay: Concentration required to inhibit A beta 40 peptide at 100 uM
# Outline: (§1)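 H4-APP695NL human neuroglioma cells (APP695 Swedish K595N/M596L) seeded at 2 × 10^5/well and grown 24 h to confluence. Increasing compound concentrations added overnight; DMSO 1% as vehicle. Supernatant Aβ42 or Aβ40 measured by electrochemiluminescence immunoassay: biotinylated 4G8 plus C-terminus-specific rabbit antibodies, captured on streptavidin beads.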
# Target sequence in this assay (P05067 whole entry): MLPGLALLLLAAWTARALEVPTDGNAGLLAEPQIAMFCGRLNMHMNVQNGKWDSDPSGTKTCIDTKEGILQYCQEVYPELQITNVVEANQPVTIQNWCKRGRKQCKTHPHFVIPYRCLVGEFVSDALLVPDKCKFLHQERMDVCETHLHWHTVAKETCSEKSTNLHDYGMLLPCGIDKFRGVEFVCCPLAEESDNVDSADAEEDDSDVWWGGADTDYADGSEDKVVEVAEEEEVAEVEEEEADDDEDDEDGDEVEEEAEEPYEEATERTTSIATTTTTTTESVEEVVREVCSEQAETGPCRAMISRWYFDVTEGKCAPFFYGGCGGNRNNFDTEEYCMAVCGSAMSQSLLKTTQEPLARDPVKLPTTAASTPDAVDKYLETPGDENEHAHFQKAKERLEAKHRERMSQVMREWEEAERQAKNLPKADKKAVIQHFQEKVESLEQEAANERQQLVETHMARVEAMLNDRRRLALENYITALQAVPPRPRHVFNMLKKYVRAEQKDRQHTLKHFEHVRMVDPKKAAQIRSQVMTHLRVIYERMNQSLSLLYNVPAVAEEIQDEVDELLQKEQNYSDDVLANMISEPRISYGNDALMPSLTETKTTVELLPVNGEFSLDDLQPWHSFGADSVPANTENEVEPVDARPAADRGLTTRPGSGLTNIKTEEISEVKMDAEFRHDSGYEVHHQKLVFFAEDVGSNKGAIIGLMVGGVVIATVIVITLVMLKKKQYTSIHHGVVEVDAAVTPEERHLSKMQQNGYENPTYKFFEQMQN
# [2] = molecular target: T1, Amyloid-beta precursor protein; conditions: at 100 µM
# Target sequence in this assay (P05067 whole entry): as above
# Cytochrome P450 2C9 = Cytochrome P450 2C9 (Homo sapiens, UniProt P11712); assay: Interaction with human cytochrome P450 isoform 2C9 expressed in baculovirus-insect cells; assay type: ADME
# Outline: (§2)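 Microsomes from baculovirus-insect cells expressing human CYP1A2, 2C9, 2C19, 2D6 or 3A4. Compound serially diluted with an NADPH-regenerating mix (16.3 μM NADP+, 0.83 mM glucose-6-phosphate, 0.83 mM MgCl2, 0.4 U/mL G6PDH). Pre-warmed 10 min at 37 °C, then isoform-specific substrate added in 0.35 M potassium phosphate pH 7.4. Fluorometric read-out; IC50 by nonlinear regression.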
# Cytochrome P450 3A4 = Cytochrome P450 3A4 (Homo sapiens, UniProt P08684); assay: Interaction with human cytochrome P450 isoform 3A4 expressed in baculovirus-insect cells; assay type: ADME
# Outline: (§3)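 Supersome microsomes from baculovirus-insect cells expressing human CYP1A2, 2C9, 2C19, 2D6 or 3A4 were used with isoform-specific fluorogenic substrates. Compounds were serially diluted with an NADP⁺/glucose-6-phosphate regenerating system in 0.35 M potassium phosphate, pH 7.4. Plates were prewarmed 10 min at 37 °C, reactions stopped with acetonitrile/Tris, and fluorescence read. IC50 was obtained by nonlinear regression.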
# Cytochrome P450 2C19 = Cytochrome P450 2C19 (Homo sapiens, UniProt P33261); assay: Interaction with human cytochrome P450 isoform 2C19 expressed in baculovirus-insect cells; assay type: ADME; outline: as §2
# [3] = molecular target: T1, Amyloid-beta precursor protein; assay: Inhibitory concentration against beta-amyloid-42 (Abeta42) secretion was evaluated in human neuroglioma cells (H4-APP695NL); assay type: functional, cell-based; outline: as §1
# Target sequence in this assay (P05067 18-770 limits assumed): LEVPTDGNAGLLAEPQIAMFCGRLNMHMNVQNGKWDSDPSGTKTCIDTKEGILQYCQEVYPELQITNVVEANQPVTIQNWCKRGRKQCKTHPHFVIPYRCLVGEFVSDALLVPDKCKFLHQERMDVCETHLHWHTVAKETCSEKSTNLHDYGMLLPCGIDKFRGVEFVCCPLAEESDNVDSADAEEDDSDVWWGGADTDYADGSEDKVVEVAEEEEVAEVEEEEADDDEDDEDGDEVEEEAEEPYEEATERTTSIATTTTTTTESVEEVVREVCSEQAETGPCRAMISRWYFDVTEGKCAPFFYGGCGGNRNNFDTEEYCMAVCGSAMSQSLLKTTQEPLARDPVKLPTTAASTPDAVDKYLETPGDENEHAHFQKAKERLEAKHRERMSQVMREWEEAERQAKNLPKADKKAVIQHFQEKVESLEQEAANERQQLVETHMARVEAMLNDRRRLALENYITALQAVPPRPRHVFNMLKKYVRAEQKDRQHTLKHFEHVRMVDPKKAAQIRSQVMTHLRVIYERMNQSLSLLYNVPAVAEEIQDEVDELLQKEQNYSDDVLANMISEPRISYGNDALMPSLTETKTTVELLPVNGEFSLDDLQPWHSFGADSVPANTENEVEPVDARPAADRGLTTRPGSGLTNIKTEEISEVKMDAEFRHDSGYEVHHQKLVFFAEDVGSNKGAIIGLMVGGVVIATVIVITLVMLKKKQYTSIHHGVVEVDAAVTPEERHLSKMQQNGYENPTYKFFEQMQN
# [4] = Intestinal drug absorption was estimated in vitro using human colon adenocarcinoma (Caco-2) cell monolayers; assay type: ADME
# Outline: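 Caco-2 monolayers on polycarbonate Transwell inserts, 2 h at 37 °C. Apical and basolateral solutions analysed by LC-MS/MS (SRM). Papp = Cb·Vb/(C0·A·t).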
# [5] = molecular target: T2, Prostaglandin G/H synthase 1 (Rattus norvegicus) (UniProt Q63921); assay: Percent inhibition against cyclooxygenase-1 at 100 uM in rat blood
# T2 sequence (whole entry): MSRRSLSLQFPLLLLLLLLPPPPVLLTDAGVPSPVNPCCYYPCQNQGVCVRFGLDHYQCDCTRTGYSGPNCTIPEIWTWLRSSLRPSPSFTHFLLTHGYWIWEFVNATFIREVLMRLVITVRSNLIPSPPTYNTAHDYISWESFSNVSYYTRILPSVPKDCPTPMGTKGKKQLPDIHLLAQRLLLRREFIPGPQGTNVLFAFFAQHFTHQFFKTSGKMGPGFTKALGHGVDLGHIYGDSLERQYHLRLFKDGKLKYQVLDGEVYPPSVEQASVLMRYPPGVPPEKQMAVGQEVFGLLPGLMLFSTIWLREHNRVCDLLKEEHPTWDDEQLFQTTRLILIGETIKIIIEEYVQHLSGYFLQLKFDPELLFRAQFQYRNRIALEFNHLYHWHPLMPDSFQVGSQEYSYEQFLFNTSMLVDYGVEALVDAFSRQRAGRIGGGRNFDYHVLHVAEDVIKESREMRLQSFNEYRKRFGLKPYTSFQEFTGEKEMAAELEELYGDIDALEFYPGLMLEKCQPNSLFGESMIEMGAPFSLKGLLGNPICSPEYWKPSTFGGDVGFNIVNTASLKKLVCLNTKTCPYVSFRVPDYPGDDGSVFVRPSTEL
# Outline: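 Fresh rat whole blood preincubated 1 h at 37 °C with compound (100 μM) or DMSO (0.3% final). Stimulated 30 min with A23187 calcium ionophore; plasma thromboxane B2 measured by radioimmunoassay.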
# [6] = Concentration ratio in cerebrospinal fluid and plasma; conditions: rat
# [7] = In vivo steady state metabolic clearance of the compound; conditions: rat
# [8] = molecular target: T3, Prostaglandin G/H synthase 1 (Rattus norvegicus, UniProt Q63921); assay: Concentration required to inhibit cyclooxygenase-1 in rat blood
# T3 sequence (Q63921 whole entry): T2 sequence (whole entry)
# Outline: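 Fresh rat whole blood was preincubated 1 h at 37 °C with compound (100 μM or a concentration series; DMSO 0.3% final). It was then stimulated 30 min with the Ca²⁺ ionophore A23187. Thromboxane B2 in the plasma was measured by radioimmunoassay.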
# Cytochrome P450 2D6 = Cytochrome P450 2D6 (Homo sapiens, UniProt P10635); assay: Interaction with human cytochrome P450 isoform 2D6 expressed in baculovirus-insect cells; assay type: ADME; outline: as §3
# [9] = molecular target: T1, Amyloid-beta precursor protein; assay: (§4) Concentration required to inhibit A beta 40 peptide 100 uM; outline: as §1
# Target sequence in this assay (P05067 whole entry): as the sequence (P05067 whole entry) above
# [10] = molecular target: T1, Amyloid-beta precursor protein; assay: as §4; remark: listed apart in the source
# Target sequence in this assay (P05067 whole entry): as above
# CYP1A2 = molecular target: T4, CYP1A2 (Homo sapiens, UniProt P05177); assay: Interaction with human cytochrome P450 isoform 1A2 expressed in baculovirus-insect cells at 100 uM; assay type: ADME; outline: as §2
# T4 sequence (P05177 whole entry): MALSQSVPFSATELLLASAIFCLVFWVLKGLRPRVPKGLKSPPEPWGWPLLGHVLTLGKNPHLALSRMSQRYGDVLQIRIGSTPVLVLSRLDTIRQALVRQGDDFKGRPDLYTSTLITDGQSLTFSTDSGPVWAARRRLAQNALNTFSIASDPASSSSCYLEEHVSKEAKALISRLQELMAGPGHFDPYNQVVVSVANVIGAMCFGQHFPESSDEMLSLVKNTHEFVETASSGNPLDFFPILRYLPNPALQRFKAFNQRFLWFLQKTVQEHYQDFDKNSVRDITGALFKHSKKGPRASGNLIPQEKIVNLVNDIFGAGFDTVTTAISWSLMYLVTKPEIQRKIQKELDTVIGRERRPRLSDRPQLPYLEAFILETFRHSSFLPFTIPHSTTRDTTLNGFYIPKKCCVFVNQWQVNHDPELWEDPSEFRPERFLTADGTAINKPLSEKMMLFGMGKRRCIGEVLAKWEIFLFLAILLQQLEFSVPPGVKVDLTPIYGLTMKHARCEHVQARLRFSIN
# CYP2D6 = CYP2D6 (Homo sapiens, UniProt P10635); assay: Interaction with human cytochrome P450 isoform 2D6 expressed in baculovirus-insect cells at 100 uM; assay type: ADME; outline: as §2
# CYP2C9 = CYP2C9 (Homo sapiens, UniProt P11712); assay: Interaction with human cytochrome P450 isoform 2C9 expressed in baculovirus-insect cells at 100 uM; assay type: ADME; outline: as §2
# CYP3A4 = CYP3A4 (Homo sapiens, UniProt P08684); assay: Interaction with human cytochrome P450 isoform 3A4 expressed in baculovirus-insect cells at 100 uM; assay type: ADME; outline: as §2
# CYP2C19 = CYP2C19 (Homo sapiens, UniProt P33261); assay: Interaction with human cytochrome P450 isoform 2C19 expressed in baculovirus-insect cells at 100 uM; assay type: ADME; outline: as §2
# [11] = molecular target: T1, Amyloid-beta precursor protein; assay: Concentration required to inhibit A beta 40 peptide; outline: as §1
# Target sequence in this assay (P05067 whole entry): as the sequence (P05067 whole entry) above
# [12] = Concentration ratio in cerebrospinal fluid and plasma; below lower limit of quantitation; conditions: rat
# Sequence of Cytochrome P450 2C9 (P11712 whole entry, canonical isoform): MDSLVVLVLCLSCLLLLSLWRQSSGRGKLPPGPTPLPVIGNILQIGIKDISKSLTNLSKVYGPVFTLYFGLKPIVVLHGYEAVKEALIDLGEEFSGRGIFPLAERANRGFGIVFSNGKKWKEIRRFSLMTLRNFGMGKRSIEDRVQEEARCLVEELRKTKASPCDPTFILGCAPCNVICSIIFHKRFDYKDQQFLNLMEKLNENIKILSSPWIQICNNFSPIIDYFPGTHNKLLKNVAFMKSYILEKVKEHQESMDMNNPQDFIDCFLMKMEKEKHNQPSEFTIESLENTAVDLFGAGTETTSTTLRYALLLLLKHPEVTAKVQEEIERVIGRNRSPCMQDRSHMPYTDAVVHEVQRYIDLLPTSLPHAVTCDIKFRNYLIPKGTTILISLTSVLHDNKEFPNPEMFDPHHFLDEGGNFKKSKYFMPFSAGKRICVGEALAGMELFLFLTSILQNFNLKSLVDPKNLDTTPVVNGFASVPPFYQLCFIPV
# Sequence of Cytochrome P450 3A4 (P08684 whole entry, canonical isoform): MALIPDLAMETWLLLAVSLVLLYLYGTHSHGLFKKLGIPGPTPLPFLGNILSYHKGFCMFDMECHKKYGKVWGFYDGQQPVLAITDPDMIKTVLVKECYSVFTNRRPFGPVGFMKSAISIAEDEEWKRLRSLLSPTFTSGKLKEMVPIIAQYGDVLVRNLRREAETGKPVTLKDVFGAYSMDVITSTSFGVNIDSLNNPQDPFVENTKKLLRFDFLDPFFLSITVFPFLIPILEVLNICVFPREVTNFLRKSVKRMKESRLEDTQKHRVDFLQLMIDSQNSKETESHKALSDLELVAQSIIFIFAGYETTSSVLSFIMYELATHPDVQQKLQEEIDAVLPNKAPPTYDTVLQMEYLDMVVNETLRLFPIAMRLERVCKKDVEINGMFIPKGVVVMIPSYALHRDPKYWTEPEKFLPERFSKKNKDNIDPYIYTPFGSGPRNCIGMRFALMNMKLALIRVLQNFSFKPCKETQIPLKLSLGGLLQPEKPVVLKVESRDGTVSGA
# Sequence of Cytochrome P450 2C19 (P33261 whole entry, canonical isoform): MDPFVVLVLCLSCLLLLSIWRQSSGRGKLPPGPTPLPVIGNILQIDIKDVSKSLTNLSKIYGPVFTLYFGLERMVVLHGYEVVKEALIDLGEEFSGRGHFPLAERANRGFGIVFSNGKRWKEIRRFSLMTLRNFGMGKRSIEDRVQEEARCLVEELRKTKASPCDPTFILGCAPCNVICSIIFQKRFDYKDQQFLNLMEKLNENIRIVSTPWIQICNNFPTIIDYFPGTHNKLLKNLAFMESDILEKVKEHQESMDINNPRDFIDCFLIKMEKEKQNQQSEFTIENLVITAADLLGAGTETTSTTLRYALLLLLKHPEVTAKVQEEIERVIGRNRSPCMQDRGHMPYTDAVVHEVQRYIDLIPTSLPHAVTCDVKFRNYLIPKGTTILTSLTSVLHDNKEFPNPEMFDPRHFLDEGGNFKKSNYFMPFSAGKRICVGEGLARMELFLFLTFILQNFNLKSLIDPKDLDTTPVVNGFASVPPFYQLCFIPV
# Sequence of Cytochrome P450 2D6 (P10635 whole entry, canonical isoform): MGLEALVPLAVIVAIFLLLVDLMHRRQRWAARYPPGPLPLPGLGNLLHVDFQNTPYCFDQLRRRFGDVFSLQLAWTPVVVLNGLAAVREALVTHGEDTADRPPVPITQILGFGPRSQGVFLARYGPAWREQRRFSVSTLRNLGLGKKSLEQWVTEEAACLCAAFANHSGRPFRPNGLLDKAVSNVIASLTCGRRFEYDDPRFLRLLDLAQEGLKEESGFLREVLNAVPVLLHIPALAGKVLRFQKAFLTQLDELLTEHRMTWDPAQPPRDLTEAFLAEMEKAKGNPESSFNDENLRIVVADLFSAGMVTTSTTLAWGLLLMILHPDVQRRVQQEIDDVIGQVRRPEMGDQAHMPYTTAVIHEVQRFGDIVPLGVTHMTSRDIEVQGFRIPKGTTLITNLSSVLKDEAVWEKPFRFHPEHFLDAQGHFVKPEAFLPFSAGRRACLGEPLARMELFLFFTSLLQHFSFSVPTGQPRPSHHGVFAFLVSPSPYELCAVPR
# Sequence of CYP2D6 (P10635 whole entry, canonical isoform): as above
# Sequence of CYP2C9 (P11712 whole entry, canonical isoform): as the sequence (P11712 whole entry, canonical isoform) above
# Sequence of CYP3A4 (P08684 whole entry, canonical isoform): as the sequence (P08684 whole entry, canonical isoform) above
# Sequence of CYP2C19 (P33261 whole entry, canonical isoform): as the sequence (P33261 whole entry, canonical isoform) above
compound,measurement,setting,value
COC(=O)C(C)c1ccc(-c2cc(Cl)cc(Cl)c2)c(F)c1 (stereo unspecified),inhibition,[1],45%
CC(C(=O)O)c1ccc(-c2ccsc2)c(F)c1 (stereo unspecified),inhibition,[2],40%
CC(C(=O)O)c1ccc(-c2ccc(-c3ccc(O)cc3)cc2)c(F)c1 (stereo unspecified),IC50,Cytochrome P450 2C9,4.7 µM
same,IC50,Cytochrome P450 3A4,74 µM
same,IC50,Cytochrome P450 2C19,58 µM
same,IC50,[3],35 µM
same,Papp,[4],> 5 ×10⁻⁶ cm/s
same,inhibition,[5],17%
same,inhibition,[2],75%
same,Ratio,[6],1.1%
same,Clearance,[7],85 mL/h
O=C(O)C1(c2ccc(-c3ccc(OC4CCOCC4)cc3)c(F)c2)CC1,inhibition,[2],28%
same,Ratio,[6],1.1%
same,Clearance,[7],70.5 mL/h
C[C@H](C(=O)O)c1ccc(-c2ccccc2)c(F)c1 [ESFLURBIPROFEN],IC50,[8],0.03 µM
CC(C(=O)O)c1ccc(-c2ccccc2Cl)c(F)c1 (stereo unspecified),inhibition,[2],13%
CC(C(=O)O)c1ccc(-c2ccc(C(F)(F)F)cc2)cc1 (stereo unspecified),inhibition,[2],2%
O=C(O)C1(c2ccc(-c3ccc(-c4ccc(O)cc4)cc3)c(F)c2)CC1,IC50,Cytochrome P450 2C9,89 µM
same,IC50,Cytochrome P450 2D6,21.5 µM
same,IC50,Cytochrome P450 2C19,35 µM
same,IC50,[3],31.6 µM
same,Papp,[4],> 5 ×10⁻⁶ cm/s
same,IC50,[9],409 µM
same,inhibition,[5],< 1%
same,inhibition,[2],99%
CC1(C)CCC(c2ccc(-c3ccc(C4(C(=O)O)CC4)cc3F)cc2)CC1,IC50,Cytochrome P450 2C9,17 µM
same,IC50,Cytochrome P450 2D6,5.3 µM
same,IC50,Cytochrome P450 3A4,84 µM
same,IC50,Cytochrome P450 2C19,13 µM
same,IC50,[3],46 µM
same,Papp,[4],< 1 ×10⁻⁶ cm/s
same,IC50,[9],101 µM
same,inhibition,[5],17%
same,inhibition,[2],75%
same,Ratio,[6],Below LLOQ
same,Clearance,[7],145.8 mL/h
CC(C(=O)O)c1ccc(-c2ccc(C(F)(F)F)cc2)c(Cl)c1 (stereo unspecified),inhibition,[10],40%
CC(c1ccc(-c2ccc(C(F)(F)F)cc2)c(F)c1)c1nnn[nH]1 (stereo unspecified),IC50,[3],114 µM
same,inhibition,[5],9%
same,inhibition at 100 µM,CYP1A2,> 50%
same,inhibition at 100 µM,CYP2D6,> 50%
same,inhibition at 100 µM,CYP2C9,> 50%
same,inhibition at 100 µM,CYP3A4,> 50%
same,inhibition at 100 µM,CYP2C19,> 50%
same,inhibition,[2],43%
O=C(O)C1(c2ccc(-c3ccc(-c4ccc(O)cc4)c(F)c3)c(F)c2)CC1,IC50,Cytochrome P450 3A4,58 µM
same,IC50,Cytochrome P450 2C19,74 µM
same,IC50,[3],33.6 µM
same,Papp,[4],> 5 ×10⁻⁶ cm/s
same,IC50,[11],111 µM
same,inhibition,[5],< 1%
same,inhibition,[2],80%
same,Clearance,[7],109 mL/h
same,Ratio,[12],Below LLOQ
CC(C(=O)O)c1ccc(-c2ccc(Cl)cc2)c(F)c1 (stereo unspecified),inhibition,[2],55%
C[C@@H](C(=O)O)c1ccc(-c2ccccc2)c(F)c1 [TARENFLURBIL],IC50,[3],280 µM
same,IC50,[8],44 µM
CC(C(=O)O)c1ccc(-c2ccc3c(c2)OCO3)c(F)c1 (stereo unspecified),IC50,[3],210 µM
same,inhibition,[2],42%
CC(C(=O)NO)c1ccc(-c2ccc(C(F)(F)F)cc2)c(F)c1 (stereo unspecified),inhibition,[2],31%
CC(C(=O)O)c1ccc(-c2ccccc2C(F)(F)F)c(F)c1 (stereo unspecified),inhibition,[2],25%
